Results: ChEMBL document CHEMBL4257483, “Design, synthesis and bioactivities of phenithionate analogues or derivatives for anti-schistosomiasis” (Medchemcomm, 2018)
Values after ≈ are worked out from the molar mass of the structure shown. Active and inactive are the calls of the source. The calls are words filed in the database; no cut-off is given here.

Assays:
[1] = system: Schistosoma japonicum; experiment: Antischistosomal activity against Schistosoma japonicum imago derived from infected mouse assessed as reduction in imago viability after 72 hrs; type: functional, organism-based
How it was run: (§1)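 Worms perfused with cold heparinised HBSS from mice infected percutaneously with S. japonicum cercariae: larvae at 15 days post-infection (260–280 cercariae), adults at 35 days (120–140 cercariae). Five male and female worms per well in 10% calf serum RPMI 1640 with penicillin, streptomycin and amphotericin B. Preincubated 4 h at 37 °C, 5% CO2, then compounds added and viability recorded over 72 h. IC50 taken at 50% survival. DMSO blank.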

[2] = system: Schistosoma japonicum; experiment: Antischistosomal activity against Schistosoma japonicum infected in mouse at 50 mg/kg/day, po treated for 5 days measured after day 3 post last dose by ELISA; type: functional, organism-based
How it was run: (§2)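 Male mice (20–22 g) infected via abdominal skin with 120–140 S. japonicum cercariae. From day 35 post-infection, dosed orally once daily for 5 days. Venous blood then clotted and centrifuged 15 min at 3500 rpm. Serum tested by triple dot ELISA and scored by spot colour: brown +++, yellow ++, slight yellow +, colourless –. DMSO blank.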

[3] = system: Schistosoma japonicum; experiment: Antischistosomal activity against Schistosoma japonicum infected in mouse at 25 mg/kg/day, po treated for 5 days measured after day 7 post last dose by ELISA; type: functional, organism-based; how it was run: as §2
[4] = system: Schistosoma haematobium; experiment: Antischistosomal activity against Schistosoma haematobium imago derived from infected mouse at 20 ug/ml after 72 hrs; type: functional, organism-based
[5] = system: Schistosoma japonicum; experiment: Antischistosomal activity against Schistosoma japonicum infected in mouse at 25 mg/kg/day, po treated for 5 days measured after day 2 post last dose by ELISA; type: functional, organism-based; how it was run: as §2
[6] = Dissociation constant, pKa of the compound; type: physicochemical
[7] = system: Schistosoma japonicum; experiment: Antischistosomal activity against Schistosoma japonicum infected in mouse at 25 mg/kg/day, po treated for 5 days measured after day 6 post last dose by ELISA; type: functional, organism-based; how it was run: as §2
[8] = system: Schistosoma japonicum; experiment: Antischistosomal activity against Schistosoma japonicum infected in mouse at 25 mg/kg/day, po treated for 5 days measured after day 9 post last dose by ELISA; type: functional, organism-based; how it was run: as §2
[9] = system: Schistosoma japonicum; experiment: Antischistosomal activity against Schistosoma japonicum infected in mouse at 25 mg/kg/day, po treated for 5 days measured after day 4 post last dose by ELISA; type: functional, organism-based; how it was run: as §2
[10] = Lipid/water partition coefficient, log P of the compound; type: physicochemical
[11] = system: Schistosoma japonicum; experiment: Antischistosomal activity against Schistosoma japonicum infected in mouse at 25 mg/kg/day, po treated for 5 days measured after day 3 post last dose by ELISA; type: functional, organism-based; how it was run: as §2
[12] = system: Schistosoma japonicum; experiment: Antischistosomal activity against Schistosoma japonicum infected in mouse at 25 mg/kg/day, po treated for 5 days measured after day 1 post last dose by ELISA; type: functional, organism-based; how it was run: as §2
[13] = system: Schistosoma japonicum; experiment: Antischistosomal activity against Schistosoma japonicum infected in mouse at 50 mg/kg/day, po treated for 5 days measured after day 7 post last dose by ELISA; type: functional, organism-based; how it was run: as §2
[14] = system: Schistosoma japonicum; experiment: Antischistosomal activity against Schistosoma japonicum infected in mouse at 25 mg/kg/day, po treated for 5 days measured after day 8 post last dose by ELISA; type: functional, organism-based; how it was run: as §2
[15] = system: Schistosoma japonicum; experiment: Antischistosomal activity against Schistosoma japonicum infected in mouse at 50 mg/kg/day, po treated for 5 days measured after day 5 post last dose by ELISA; type: functional, organism-based; how it was run: as §2
[16] = system: Schistosoma japonicum; experiment: Antischistosomal activity against Schistosoma japonicum infected in mouse at 50 mg/kg/day, po treated for 5 days measured after day 6 post last dose by ELISA; type: functional, organism-based; how it was run: as §2
[17] = system: Schistosoma japonicum; experiment: Antischistosomal activity against Schistosoma japonicum infected in mouse at 50 mg/kg/day, po treated for 5 days measured after day 4 post last dose by ELISA; type: functional, organism-based; how it was run: as §2
[18] = system: Schistosoma japonicum; experiment: Antischistosomal activity against Schistosoma japonicum infected in mouse at 50 mg/kg/day, po treated for 5 days measured after day 2 post last dose by ELISA; type: functional, organism-based; how it was run: as §2
[19] = Acute toxicity in po dosed mouse infected with Schistosoma japonicum treated for 5 days; type: organism-based; conditions: in vivo
[20] = system: Schistosoma japonicum; experiment: Antischistosomal activity against Schistosoma japonicum infected in mouse at 50 mg/kg/day, po treated for 5 days measured after day 9 post last dose by ELISA; type: functional, organism-based; how it was run: as §2
[21] = system: Schistosoma japonicum; experiment: Antischistosomal activity against Schistosoma japonicum infected in mouse at 50 mg/kg/day, po treated for 5 days measured after day 1 post last dose by ELISA; type: functional, organism-based; how it was run: as §2
[22] = system: Schistosoma japonicum; experiment: Antischistosomal activity against Schistosoma japonicum infected in mouse at 50 mg/kg/day, po treated for 5 days measured after day 8 post last dose by ELISA; type: functional, organism-based; how it was run: as §2
[23] = system: Schistosoma japonicum; experiment: Antischistosomal activity against Schistosoma japonicum larva derived from infected mouse assessed as reduction in larva viability after 72 hrs; type: functional, organism-based; how it was run: as §1
[24] = system: Schistosoma mansoni; experiment: Antischistosomal activity against Schistosoma mansoni imago derived from infected mouse at 20 ug/ml after 72 hrs; type: functional, organism-based
[25] = system: Schistosoma japonicum; experiment: Antischistosomal activity against Schistosoma japonicum infected in mouse at 25 mg/kg/day, po treated for 5 days measured after day 5 post last dose by ELISA; type: functional, organism-based; how it was run: as §2
[26] = system: Schistosoma japonicum; experiment: Antischistosomal activity against Schistosoma japonicum imago derived from infected mouse at 20 ug/ml after 72 hrs; type: functional, organism-based; how it was run: as §1

Compound | IC50 [1] [µg/mL] | Activity [2] | Activity [3] | Activity [4] | Activity [5] | pKa [6] | Activity [7] | Activity [8] | Activity [9] | logP [10] | Activity [11] | Activity [12] | Activity [13] | Activity [14] | Activity [15] | Activity [16] | Activity [17] | Activity [18] | LD50 at 120 h [19] [mg/kg] | Activity [20] | other results
Oc1ccc(OC(=S)Nc2ccc(Nc3ccc(C(F)(F)F)cc3)cc2)cc1 | 6.68 (≈ 16.5 µM) | Active | inactive | inactive | Active | 9.23 | inactive | inactive | Active | 6.04 | Active | Active | inactive | inactive | inactive | inactive | inactive | Active | > 500 | inactive | Activity [21]: Active; Activity [22]: inactive; IC50 [23]: 5.43 µg/mL (≈ 13.4 µM); Activity [24]: inactive; Activity [25]: Active; Activity [26]: Active
O=[N+]([O-])c1ccc(Nc2ccc(NC(=S)Oc3ccc(O)cc3)cc2)cc1 | 8.05 (≈ 21.1 µM) | Active | Active | inactive | Active | 9.22 | Active | inactive | Active | 4.54 | Active | Active | inactive | inactive | Active | inactive | Active | Active | 280 | inactive | Activity [21]: Active; Activity [22]: inactive; IC50 [23]: 6.42 µg/mL (≈ 16.8 µM); Activity [24]: inactive; Activity [25]: Active; Activity [26]: Active
O=[N+]([O-])c1ccc(Oc2ccc(NC(=S)Oc3ccc(O)cc3)cc2)cc1 | 8.02 (≈ 21 µM) | Active | Active | inactive | Active | 9.23 | Active | inactive | Active | 5.01 | Active | Active | inactive | inactive | Active | inactive | Active | Active | 275 | inactive | Activity [21]: Active; Activity [22]: inactive; IC50 [23]: 6.38 µg/mL (≈ 16.7 µM); Activity [24]: inactive; Activity [25]: Active; Activity [26]: Active
